Data taken from ChEMBL document CHEMBL4311941, “Development of Multifunctional Histone Deacetylase 6 Degraders with Potent Antimyeloma Activity” (J Med Chem, 2019).
The source made the active and inactive calls. No cut-off for these calls is given here.

Assays:
[1] = biological target: T1, Protein cereblon/Protein deacetylase HDAC6 (Homo sapiens, UniProt Q9UBN7+Q96SW2); assay: Protac activity at CRBN/HDAC6 in human MM1S cells assessed as HDAC6 degradation at 100 nM measured after 6 hrs in presence of proteasome inhibitor MG132 by Western blot analysis; assay type: cell-based
[2] = biological target: T1, Protein cereblon/Protein deacetylase HDAC6; assay: Protac activity at CRBN/HDAC6 in human MM1S cells assessed as HDAC6 degradation at 10 to 100 nM measured after 6 hrs by Western blot analysis; assay type: cell-based
[3] = biological target: T2, Protein cereblon/Zinc finger protein Aiolos (Homo sapiens) (UniProt Q96SW2+Q9UKT9); assay: Protac activity at CRBN/IKZF3 in human MM1S cells assessed as IKZF3 degradation at 100 nM measured after 6 hrs in presence of E3 ligase ligand pomalidomide by Western blot analysis; assay type: cell-based
Summary of the method: (§1)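 MM1S cells seeded at 1 × 10^6 per well overnight. Pretreated 1 h with pomalidomide, Next-A, MLN 4924 or DMSO, then given 100 nM degrader or DMSO for 6 h. Lysed in RIPA with protease inhibitors, 10−40 μg protein run on SDS-PAGE and transferred to PVDF. Blots probed for IKZF1/IKZF3, detected by ECL and quantified by densitometry.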

[4] = biological target: Protein cereblon/Histone deacetylase 3 (Homo sapiens) (UniProt O15379+Q96SW2); assay: Protac activity at CRBN/HDAC3 in human MM1S cells assessed as HDAC3 degradation measured after 6 hrs by Western blot analysis; assay type: cell-based
MM1.S [5] = assay: Effect on IKZF3 mRNA expression in human MM1S cells at 100 nM measured after 6 hrs by SYBR green dye-based qRT-PCR analysis; assay type: functional, cell-based
Summary of the method: (§2)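 After treatment, MM1S cells washed twice with cold PBS. Total RNA extracted and normalized, then reverse-transcribed. 10 ng cDNA amplified with SYBR Green: 50 °C 2 min, 95 °C 2 min, then 40 cycles of 95 °C 1 s / 60 °C 30 s, followed by a melt curve. Expression calculated by the 2−ΔΔCt method.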

[6] = biological target: Protein cereblon/Histone deacetylase 4 (Homo sapiens) (UniProt P56524+Q96SW2); assay: Protac activity at CRBN/HDAC4 in human MM1S cells assessed as HDAC4 degradation at 100 nM measured after 6 hrs in presence of proteasome inhibitor bortezomib by Western blot analysis; assay type: cell-based
Histone deacetylase 5 = Histone deacetylase 5 (Homo sapiens, UniProt Q9UQL6); assay: Inhibition of human N-terminal tagged human HDAC5 expressed in HEK293T/17 using Boc-[TFA-Lys]-AMC as substrate preincubated for 10 mins followed by substrate addition and measured after 60 mins by fluorescence assay
MM1.S [7] = assay: Effect on IKZF1 mRNA expression in human MM1S cells at 100 nM measured after 6 hrs by SYBR green dye-based qRT-PCR analysis; assay type: functional, cell-based; summary of the method: as §2
[8] = biological target: T3, Protein deacetylase HDAC6 (Homo sapiens, UniProt Q9UBN7); assay: Inhibition of human N-terminal tagged human HDAC6 expressed in HEK293T/17 using Ac-Gly-Ala-[Ac-Lys]-AMC as substrate preincubated for 10 mins followed by substrate addition and measured after 15 mins by fluorescence assay
T3 sequence (Q9UBN7 whole entry): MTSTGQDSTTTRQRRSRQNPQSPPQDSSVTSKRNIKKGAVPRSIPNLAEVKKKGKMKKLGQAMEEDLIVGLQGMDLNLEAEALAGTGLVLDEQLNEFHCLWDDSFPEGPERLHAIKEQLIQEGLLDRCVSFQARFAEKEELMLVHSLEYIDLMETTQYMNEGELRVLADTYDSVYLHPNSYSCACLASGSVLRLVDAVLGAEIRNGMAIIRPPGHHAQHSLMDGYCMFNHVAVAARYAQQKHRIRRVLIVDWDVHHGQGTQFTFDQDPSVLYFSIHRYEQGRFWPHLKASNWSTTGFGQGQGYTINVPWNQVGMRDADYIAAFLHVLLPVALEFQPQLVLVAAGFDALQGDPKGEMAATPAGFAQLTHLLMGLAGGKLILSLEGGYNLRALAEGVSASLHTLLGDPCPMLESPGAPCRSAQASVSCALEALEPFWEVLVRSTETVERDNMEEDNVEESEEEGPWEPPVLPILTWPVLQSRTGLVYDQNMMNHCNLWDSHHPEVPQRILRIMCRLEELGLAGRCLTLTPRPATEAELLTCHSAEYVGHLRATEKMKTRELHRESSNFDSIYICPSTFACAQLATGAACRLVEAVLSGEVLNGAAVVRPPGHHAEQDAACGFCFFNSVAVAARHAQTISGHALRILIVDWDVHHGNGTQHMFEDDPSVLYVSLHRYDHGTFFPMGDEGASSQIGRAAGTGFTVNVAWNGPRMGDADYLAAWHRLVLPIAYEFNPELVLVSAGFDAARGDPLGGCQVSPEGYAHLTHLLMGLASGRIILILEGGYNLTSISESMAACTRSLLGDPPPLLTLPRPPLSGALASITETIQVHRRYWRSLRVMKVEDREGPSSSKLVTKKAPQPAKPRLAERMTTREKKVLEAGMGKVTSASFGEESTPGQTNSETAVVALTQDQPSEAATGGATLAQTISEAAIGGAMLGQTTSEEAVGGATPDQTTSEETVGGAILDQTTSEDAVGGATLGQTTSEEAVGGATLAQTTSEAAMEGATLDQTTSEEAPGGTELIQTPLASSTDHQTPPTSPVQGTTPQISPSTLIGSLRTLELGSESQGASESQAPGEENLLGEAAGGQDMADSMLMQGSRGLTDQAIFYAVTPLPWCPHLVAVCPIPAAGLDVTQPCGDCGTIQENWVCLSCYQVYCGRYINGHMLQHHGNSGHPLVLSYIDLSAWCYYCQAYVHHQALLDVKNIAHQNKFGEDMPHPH

[9] = biological target: T1, Protein cereblon/Protein deacetylase HDAC6; assay: Protac activity at CRBN/HDAC6 in human MM1S cells assessed as induction of alpha tubulin acetylation measured after 6 hrs by Western blot analysis; assay type: cell-based
[10] = biological target: Cereblon/Ikaros (Homo sapiens) (UniProt Q96SW2+Q13422); assay: Protac activity at CRBN/IKZF1 in human MM1S cells assessed as IKZF1 degradation at 100 nM measured after 6 hrs in presence of HDAC6 inhibitor Next-A by Western blot analysis; assay type: cell-based; summary of the method: as §1
[11] = biological target: T1, Protein cereblon/Protein deacetylase HDAC6; assay: Protac activity at CRBN/HDAC6 in human Jurkat cells assessed as HDAC6 degradation at 10 to 100 nM incubated for 6 hrs by Western blot analysis; assay type: cell-based
[12] = biological target: T2, Protein cereblon/Zinc finger protein Aiolos (Homo sapiens); assay: Protac activity at CRBN/IKZF3 in human MM1S cells assessed as IKZF3 degradation at 100 nM measured after 4 hrs by Western blot analysis; assay type: cell-based
Summary of the method: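 Time course in MM1S cells (1 × 10^6 cells per well, seeded overnight) under 100 nM degrader. Whole-cell RIPA lysates analysed by 7.5−12% SDS-PAGE and PVDF immunoblot. Primary antibody at 4 °C overnight, HRP secondary 1 h, ECL detection with densitometry.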

T1 sequence (Q96SW2 whole entry, looked up, one chain of several): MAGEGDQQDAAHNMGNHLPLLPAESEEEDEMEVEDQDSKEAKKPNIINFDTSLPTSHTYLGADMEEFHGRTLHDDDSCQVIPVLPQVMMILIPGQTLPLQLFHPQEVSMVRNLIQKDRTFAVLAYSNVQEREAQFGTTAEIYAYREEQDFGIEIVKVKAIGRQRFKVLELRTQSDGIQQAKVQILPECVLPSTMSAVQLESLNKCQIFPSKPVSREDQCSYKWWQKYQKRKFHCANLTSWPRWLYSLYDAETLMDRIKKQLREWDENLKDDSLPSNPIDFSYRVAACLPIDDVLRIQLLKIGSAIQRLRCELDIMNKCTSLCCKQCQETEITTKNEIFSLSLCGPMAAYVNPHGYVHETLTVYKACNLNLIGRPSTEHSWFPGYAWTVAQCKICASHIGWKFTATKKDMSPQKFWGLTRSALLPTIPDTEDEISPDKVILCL
T2 sequence (Q96SW2 whole entry, looked up): as the sequence (Q96SW2 whole entry, looked up, one chain of several) above
T2 sequence (Q9UKT9 whole entry, looked up): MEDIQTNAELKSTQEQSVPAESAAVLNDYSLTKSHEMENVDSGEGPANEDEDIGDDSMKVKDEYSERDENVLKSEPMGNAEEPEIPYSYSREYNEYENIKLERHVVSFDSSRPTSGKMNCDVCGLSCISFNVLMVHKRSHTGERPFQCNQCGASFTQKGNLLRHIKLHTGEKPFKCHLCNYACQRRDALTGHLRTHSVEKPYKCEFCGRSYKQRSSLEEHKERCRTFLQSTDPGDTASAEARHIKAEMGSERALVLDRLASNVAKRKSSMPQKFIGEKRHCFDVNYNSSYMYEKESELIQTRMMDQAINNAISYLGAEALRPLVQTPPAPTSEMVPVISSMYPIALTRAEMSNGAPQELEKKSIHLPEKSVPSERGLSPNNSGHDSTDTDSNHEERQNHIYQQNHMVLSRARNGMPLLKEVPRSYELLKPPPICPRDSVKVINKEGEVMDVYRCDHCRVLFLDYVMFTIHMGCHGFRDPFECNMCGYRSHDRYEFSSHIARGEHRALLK
Protein cereblon/Histone deacetylase 4 (Homo sapiens), sequence (P56524 whole entry, looked up): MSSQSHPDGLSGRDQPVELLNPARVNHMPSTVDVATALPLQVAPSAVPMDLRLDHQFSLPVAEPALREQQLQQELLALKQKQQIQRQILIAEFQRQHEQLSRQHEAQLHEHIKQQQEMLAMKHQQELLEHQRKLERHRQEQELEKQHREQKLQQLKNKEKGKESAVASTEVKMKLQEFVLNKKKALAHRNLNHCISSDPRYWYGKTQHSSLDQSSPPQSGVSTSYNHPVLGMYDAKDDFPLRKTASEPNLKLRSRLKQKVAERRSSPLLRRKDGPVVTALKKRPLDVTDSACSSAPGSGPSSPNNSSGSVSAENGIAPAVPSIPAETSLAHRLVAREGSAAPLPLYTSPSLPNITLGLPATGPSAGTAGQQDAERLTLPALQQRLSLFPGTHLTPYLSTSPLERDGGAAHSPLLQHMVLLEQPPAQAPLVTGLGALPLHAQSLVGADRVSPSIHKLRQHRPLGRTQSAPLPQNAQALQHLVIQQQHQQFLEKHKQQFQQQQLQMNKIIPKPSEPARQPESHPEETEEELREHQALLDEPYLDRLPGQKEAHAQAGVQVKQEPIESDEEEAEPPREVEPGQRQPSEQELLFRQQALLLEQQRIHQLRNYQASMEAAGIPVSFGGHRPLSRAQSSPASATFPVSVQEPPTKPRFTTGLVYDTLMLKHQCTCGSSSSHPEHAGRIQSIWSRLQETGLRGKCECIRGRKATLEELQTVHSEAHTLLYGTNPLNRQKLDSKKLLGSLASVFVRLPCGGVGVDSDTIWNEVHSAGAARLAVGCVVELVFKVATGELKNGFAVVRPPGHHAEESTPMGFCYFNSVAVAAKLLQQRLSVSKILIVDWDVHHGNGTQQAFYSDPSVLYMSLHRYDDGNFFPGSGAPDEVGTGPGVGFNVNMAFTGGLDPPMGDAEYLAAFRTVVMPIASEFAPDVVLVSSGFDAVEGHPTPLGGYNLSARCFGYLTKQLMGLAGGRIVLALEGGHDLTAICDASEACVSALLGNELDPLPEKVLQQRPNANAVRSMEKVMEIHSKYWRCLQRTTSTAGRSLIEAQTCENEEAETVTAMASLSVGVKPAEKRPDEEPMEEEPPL
Protein cereblon/Histone deacetylase 4 (Homo sapiens), sequence (Q96SW2 whole entry, looked up): as the sequence (Q96SW2 whole entry, looked up, one chain of several) above
Histone deacetylase 5, sequence (Q9UQL6 whole entry): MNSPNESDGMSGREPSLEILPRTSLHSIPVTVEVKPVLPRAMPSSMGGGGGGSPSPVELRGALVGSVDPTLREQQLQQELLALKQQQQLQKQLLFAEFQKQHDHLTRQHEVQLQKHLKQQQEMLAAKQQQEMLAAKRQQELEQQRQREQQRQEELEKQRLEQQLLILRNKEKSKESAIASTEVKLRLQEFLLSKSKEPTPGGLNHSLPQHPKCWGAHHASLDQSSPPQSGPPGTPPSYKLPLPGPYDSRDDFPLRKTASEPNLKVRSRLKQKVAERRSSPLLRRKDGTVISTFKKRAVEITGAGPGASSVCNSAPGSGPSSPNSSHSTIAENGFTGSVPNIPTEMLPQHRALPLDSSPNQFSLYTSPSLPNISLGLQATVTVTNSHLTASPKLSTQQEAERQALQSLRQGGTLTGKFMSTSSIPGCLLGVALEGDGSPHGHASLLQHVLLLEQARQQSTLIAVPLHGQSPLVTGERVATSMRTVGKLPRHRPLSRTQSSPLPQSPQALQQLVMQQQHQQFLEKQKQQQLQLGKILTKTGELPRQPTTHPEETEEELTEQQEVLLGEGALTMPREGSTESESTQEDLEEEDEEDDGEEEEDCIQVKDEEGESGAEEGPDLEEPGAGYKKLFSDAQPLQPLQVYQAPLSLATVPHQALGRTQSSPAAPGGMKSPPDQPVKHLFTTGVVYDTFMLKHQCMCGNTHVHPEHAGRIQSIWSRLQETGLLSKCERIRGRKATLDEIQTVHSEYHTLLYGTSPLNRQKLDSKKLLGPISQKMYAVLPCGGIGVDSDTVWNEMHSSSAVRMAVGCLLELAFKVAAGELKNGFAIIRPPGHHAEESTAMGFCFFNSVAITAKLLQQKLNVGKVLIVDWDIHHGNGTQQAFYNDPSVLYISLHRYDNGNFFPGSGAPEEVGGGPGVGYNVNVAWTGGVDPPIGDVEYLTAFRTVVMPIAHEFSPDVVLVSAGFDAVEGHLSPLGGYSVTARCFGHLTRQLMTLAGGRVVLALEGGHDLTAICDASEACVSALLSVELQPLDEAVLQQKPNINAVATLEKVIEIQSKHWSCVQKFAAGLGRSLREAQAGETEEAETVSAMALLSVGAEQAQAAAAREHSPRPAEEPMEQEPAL
Protein cereblon/Histone deacetylase 3 (Homo sapiens), sequence (O15379 whole entry, looked up): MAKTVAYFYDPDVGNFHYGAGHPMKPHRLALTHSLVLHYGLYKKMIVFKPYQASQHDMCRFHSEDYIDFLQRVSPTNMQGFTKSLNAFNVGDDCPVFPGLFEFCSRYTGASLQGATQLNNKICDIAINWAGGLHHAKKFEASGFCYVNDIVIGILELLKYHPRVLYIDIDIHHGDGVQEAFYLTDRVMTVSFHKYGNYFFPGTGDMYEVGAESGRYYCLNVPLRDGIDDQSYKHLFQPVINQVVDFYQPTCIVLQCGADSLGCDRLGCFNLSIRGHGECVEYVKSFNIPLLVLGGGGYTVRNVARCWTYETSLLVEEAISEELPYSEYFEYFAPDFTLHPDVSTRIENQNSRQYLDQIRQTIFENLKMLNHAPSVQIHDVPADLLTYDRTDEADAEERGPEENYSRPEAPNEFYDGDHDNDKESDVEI
Protein cereblon/Histone deacetylase 3 (Homo sapiens), sequence (Q96SW2 whole entry, looked up): as the sequence (Q96SW2 whole entry, looked up, one chain of several) above

Activity [1]: inactive | Activity [2]: Active | Activity [3]: Active | Activity [4]: inactive | Activity [6]: inactive | IC50 (Histone deacetylase 5): 300 to 30000 nM | IC50 [8]: 8.7 nM | Activity [9]: Dose-dependent effect | Activity [10]: Active | Activity [11]: Active | Activity [12]: Active
Compound: CCCCN(Cc1ccc(C(=O)NO)cc1)C(=O)Nc1ccc(OCCCCCn2cc(CNc3cccc4c3C(=O)N(C3CCC(=O)NC3=O)C4=O)nn2)cc1 (stereo not drawn)
Activity (MM1.S [5]): Active | Activity (MM1.S [7]): Active
